# HIV Env fusion – inhibitors of HIV-1 Env-driven cell-cell fusion, primary screen, HeLa-JRFL effector, CEM21 target cells, luciferase; 360,000 compounds, 1.1% hits; inhibition, % at 12.3 µM;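 active = mean replicate inhibition score of at least 50 and every replicate individually at or above 50; inconclusive = only one of the two criteria met; inactive = mean below 50 and not all replicates reaching 50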;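 note: 0% = plate neutral controls and 100% = maraviroc near 300 nM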
# ERAP1 inh – human ERAP1 aminopeptidase inhibitors, primary screen, biochemical, single point, plate reader | Endoplasmic reticulum aminopeptidase 1 (Homo sapiens), Q9NZ08 | recombinant ERAP1, Leu-AMC fluorescence, 60 min | inhibition, % at 10.7 µM | 340,000 compounds, 0.15% hits;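 active = mean replicate inhibition of at least 30%, or all replicates individually reaching that 30% level; inactive = mean below 30% and not every replicate reaching it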;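 note: 0% = neutral control wells and 100% = L-leucinethiol positive control wells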
# Target sequence (Q9NZ08 whole entry, looked up): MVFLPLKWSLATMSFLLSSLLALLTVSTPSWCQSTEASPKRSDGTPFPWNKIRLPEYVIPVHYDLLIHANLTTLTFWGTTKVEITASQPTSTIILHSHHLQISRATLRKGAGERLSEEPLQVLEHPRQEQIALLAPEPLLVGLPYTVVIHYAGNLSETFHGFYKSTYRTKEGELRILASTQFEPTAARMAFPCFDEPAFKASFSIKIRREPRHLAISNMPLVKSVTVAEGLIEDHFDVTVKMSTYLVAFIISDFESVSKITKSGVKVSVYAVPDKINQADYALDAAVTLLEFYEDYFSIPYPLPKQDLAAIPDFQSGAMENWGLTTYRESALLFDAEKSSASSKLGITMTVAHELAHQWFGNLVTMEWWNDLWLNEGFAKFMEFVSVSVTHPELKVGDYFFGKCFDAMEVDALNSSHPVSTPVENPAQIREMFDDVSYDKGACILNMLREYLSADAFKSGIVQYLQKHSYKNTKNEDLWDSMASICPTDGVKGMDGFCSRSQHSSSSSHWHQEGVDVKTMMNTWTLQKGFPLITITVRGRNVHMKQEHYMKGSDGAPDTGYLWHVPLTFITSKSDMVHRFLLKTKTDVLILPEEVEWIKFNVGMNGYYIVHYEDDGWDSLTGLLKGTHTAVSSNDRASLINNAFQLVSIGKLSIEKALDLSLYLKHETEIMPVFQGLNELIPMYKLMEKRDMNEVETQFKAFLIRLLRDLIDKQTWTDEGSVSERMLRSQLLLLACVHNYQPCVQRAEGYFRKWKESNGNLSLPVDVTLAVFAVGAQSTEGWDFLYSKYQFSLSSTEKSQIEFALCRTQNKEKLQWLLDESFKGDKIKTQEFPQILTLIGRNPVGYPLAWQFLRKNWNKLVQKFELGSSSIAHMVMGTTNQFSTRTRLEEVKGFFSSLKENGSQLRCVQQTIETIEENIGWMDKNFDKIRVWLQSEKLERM
# Wnt act – Wnt/beta-catenin pathway activators, primary screen, cell-based, plate reader, single point; Wnt/beta-catenin reporter cell assay, activator; 300,000 compounds, 1.2% hits; AID 743398, 2014; activation, % at 9.35 µM; in the data active = activation above about 30%, passing the limit was not always enough; inconclusive = no clear call, values can overlap the other calls;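 note: 0% = neutral control wells and 100% = positive control wells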
# Cneo AK release – Cryptococcus neoformans cell lysis inducers, primary screen, AK release luminescence, single concentration; C. neoformans lysis, adenylate kinase release luminescence, 4 h; normalised: neutral wells 0, clomiphene wells 100; lysis activity, % at 15 µM; 360,000 compounds, 0.2% hits;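 active = mean lysis activity across replicates of at least 80%, whatever share of replicates individually reach that level; inactive = mean lysis activity below 80%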
#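 Test system: log-phase Cryptococcus neoformans yeast cells; Quantity: yeast cell density of 5 × 10^6 cells/mL; Buffer or medium: YPD; Doses: single compound concentration per well; Timing: 4 h at 37 °C static, read 1 h later; Measured by: AK luminescence; Read-out basis: lysis from increased AK signal; Control set: Clomiphene as positive control.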
# esBAF inh – Bmi1 luciferase reporter increase in mESCs, primary screen, esBAF inhibitor project, mouse ES cells, Bmi1 luciferase knock-in, single point; 24 h; 100% = twice the neutral-well signal; reporter increase, % at 12.5 µM; 350,000 compounds, 2% hits; AID 602393, 2012; in the data active = activation above about 40%; inconclusive = no clear call, values can overlap the other calls;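 note: 0% = median of the plate's neutral control wells and 100% = double that signal; a rise in the Bmi1 reporter signal indicates esBAF inhibition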
# MITF act – activators of MITF-driven TRPM1 promoter reporter, primary screen, cell-based, SK-MEL-5, luciferase, single point. SK-MEL-5 TRPM1-promoter luciferase, 24 h; % of positive control, neutral wells = 0. activation, % at 12.5 µM. 300,000 compounds, 0.75% hits;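 active = mean activation of at least 80% with every replicate also reaching 80%; inconclusive = mean reaches 80% but some replicate falls short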;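 note: 0% = neutral control wells and 100% = parthenolide positive control wells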
# Starred values were filed as active, the others as inactive; u = inconclusive; x = not tested or not shown; [ ] = dose if it differs, or a comment. The list is not random: actives were taken first. Their share in the collection is about 3.5%.
SMILES,HIV Env fusion,ERAP1 inh,Wnt act,Cneo AK release,esBAF inh,MITF act
C/C(=N\NC(=O)c1cccs1)c1cccnc1,-5.8,-2.1,5.5,x,x,18.3
Fc1cccc(-c2csc(-c3ccno3)n2)c1,-12.2,-4.6,1.0,x,x,7.4
C[C@H]1CCCCO[C@@H](CN(C)Cc2ccccc2)[C@@H](C)CN([C@@H](C)CO)C(=O)c2cc(NC(=O)Nc3ccc(F)cc3)ccc2O1,69.5*[16.7 µM],3.2,x,3.6,0.7,x
C[C@@H]1CCCCO[C@@H](CN(C)C(=O)C2CCCCC2)[C@H](C)CN([C@H](C)CO)C(=O)c2cc(NC(=O)C3CCCCC3)ccc2O1,0.8[16.7 µM],0.8,x,-0.6,10.8,x
C[C@@H]1CCCCO[C@H](CN(C)CC2CC2)[C@@H](C)CN([C@H](C)CO)C(=O)c2cc(NC(=O)Nc3ccccc3)ccc2O1,-11.0[16.7 µM],0.3,x,-3.6,3.7,x
CCC/C=N/Nc1nc2ccccc2s1,-9.8,4.3,74.8*,x,x,79.6
O=c1c2[nH]c3ccccc3c2ncn1C1CCCCC1,-97.9,x,x,x,61.7*,x
Cc1cccc(Nc2nc(-c3ccc(F)cc3)cs2)n1,-325.3,-0.1,19.3,3.3,u,x
c1ccc(-c2nnc(CSc3nnc(-c4cccs4)o3)o2)cc1,-221.4,x,-2.2,-1.3,-1.8,-0.7
O=C(COc1ccc(F)cc1)c1ccc2c(c1)CCCC2,x,x,x,-0.2,41.5*,u
COc1ccc(NC(=S)Nc2cc(C)ccn2)c(OC)c1,x,1.9,x,13.4,67.6*,25.0
O=C(NCC[C@@H]1CC[C@H](NC(=O)c2cccnc2)[C@@H](CO)O1)Nc1ccc(F)cc1,6.2[16.7 µM],1.5,x,10.8,18.5,x
Cc1cccc(COC[C@H](Cc2ccccc2)N2CCN(C(=O)c3ccc(Cl)c(Cl)c3)CCC2=O)c1,82.8*,x,-2.4,x,x,x
COc1ccc(NC(=O)Nc2ccc3c(c2)C(=O)N([C@@H](C)CO)C[C@H](C)[C@H](CN(C)Cc2ccncc2)OCCCC[C@H](C)O3)cc1,88.4*[16.7 µM],1.5,x,50.8,-1.1,x
O=C(N[C@@H]1CC[C@H](CC(=O)N2CCC(Cc3ccccc3)CC2)O[C@@H]1CO)c1cnccn1,-6.9[16.7 µM],4.1,x,-0.3,-1.2,x
Cc1cc(=O)oc2cc(OCCc3ccccc3)ccc12,-7.8,2.4,21.7,0.0,66.5*,60.9
CO[C@H](C(=O)N(C)C[C@@H]1OCc2ccccc2-c2c(n(C)c3ccccc23)C(=O)N([C@H](C)CO)C[C@@H]1C)c1ccccc1,77.8*,-1.9,1.5,-1.0,6.4,x
CC(C)(C)[C@@H]1C=C(C(=O)N2CCCCCCC2)O[C@H](OCc2ccc(CO)cc2)C1,3.2[16.7 µM],1.9,x,-0.7,x,x
O=C(NCCc1ccccc1)c1cccs1,-76.9,x,24.7,-1.7,x,41.5
S=C(NCCc1cccc(Cl)c1)NC1CCCCC1,-45.4,-0.3,21.6,87.9*,65.8*,46.3
Cc1c(OCc2ccccc2)c(=O)ccn1Cc1ccccc1,x,x,x,x,55.7*,56.3
COc1ccc(S(=O)(=O)CCC(=O)NC2CCCCC2)cc1,x,x,-7.5,0.5,4.1,-0.4
O=C(CCS(=O)(=O)c1ccccc1)NC1CCCCC1,-12.8,-0.1,22.3,-0.2,x,105.3*
Cc1cccc(NC(=O)c2cc(S(=O)(=O)N3CCOCC3)cn2C)c1C,-9.2,1.5,-0.1,0.9,-3.8,4.3
COc1cc(C(=O)Nc2ccc(NC(=O)C3CC3)nc2)cc(OC)c1OC,12.2,x,60.6*,-0.7,-5.1,1.6
SMILES,HIV Env fusion,ERAP1 inh,Wnt act,Cneo AK release,esBAF inh,MITF act
Clc1ccc(-c2cc(-c3ccccc3)on2)cc1,-194.7,x,53.6*,-0.8,21.4,u
O=C(Nc1ccc(F)c(Cl)c1)c1csc([C@@H]2C[C@H](O)[C@@H](CO)O2)n1,-17.5,0.4,-1.7,-6.3,43.0*,x
Cc1ccc(S(=O)(=O)N2CCCCC2)cc1,16.8,2.5,-1.4,-3.3,-0.1,-19.4
Cc1cc(C)c(C(=O)/C=C/c2cccc3ccccc23)c(=O)[nH]1,11.0,-1.2,-6.1,x,x,-86.8
O=S(=O)(NCC[C@@H]1CC[C@@H](NS(=O)(=O)c2ccccc2Cl)[C@H](CO)O1)c1ccc(F)cc1,-3.9[16.7 µM],-1.4,x,1.8,1.0,x
CCOC(=O)C1=C(C)NC(C)=C(C(=O)OCC)C1C,-21.5,33.7*,6.4,x,-0.9,-4.4
Cc1nc2cc(NC(=O)c3ccc(S(=O)(=O)N(C)c4ccccc4)cc3)ccc2o1,-14.0,-1.7,1.4,0.8,83.4*,10.1
C[C@@H]1CN([C@@H](C)CO)C(=O)c2cc(NC(=O)Nc3ccc(F)cc3)ccc2O[C@@H](C)CCCCO[C@H]1CN(C)S(=O)(=O)c1ccccc1,u,-0.5,x,100.7*,-2.4,x
CCOc1ccc(N=C(C)C2=C(O)c3ccccc3C2=O)cc1,-148.6,-1.7,38.9*,x,x,x
O=C(c1ccc2c3n(nc2c1)-c1ccccc1CO3)N1CCOCC1,x,x,x,-3.3,-74.7,49.2
COc1ccc(-n2cnc3ccccc32)cc1,x,0.0,-1.3,4.0,7.8,35.8
CC1(C)CC2CC(C)(CN2S(=O)(=O)c2cccc(C(=O)OCC(=O)NC(N)=O)c2)C1 (stereo unspecified),91.3*,23.6,2.8,2.9,6.3,-2.2
COc1ccccc1-c1cn(CC[C@H]2CC[C@H](NC(=O)CCN3CCCCC3)[C@@H](CO)O2)nn1,4.7[16.7 µM],-0.8,x,-2.5,-2.0,x

# Source: PubChem BioAssay (Broad Institute)
